Measurements from ChEMBL document CHEMBL1153861, “Synthesis, optimization and structure-activity relationships of 3,5-disubstituted isoxazolines as new anti-tuberculosis agents” (2009).
≈ marks a conversion by molar mass, not a printed value. Calls of active or inactive are those of the source. The rule behind the calls is not given here.

Key:
Streptococcus pneumoniae = assay: Antimicrobial activity against Streptococcus pneumoniae; type: functional, organism-based
Staphylococcus aureus = assay: Antimicrobial activity against Staphylococcus aureus; type: functional, organism-based
[1] = system: Mycobacterium tuberculosis; assay: Antitubercular activity against Mycobacterium tuberculosis H37Rv; type: functional
In short: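 Broth microdilution against M. tuberculosis H37Rv; MIC read by visual inspection of growth.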

Escherichia coli = assay: Antimicrobial activity against Escherichia coli; type: functional, organism-based

Compound	Activity (Streptococcus pneumoniae)	Activity (Staphylococcus aureus)	MIC [1]	Activity (Escherichia coli)
CCOC(=O)C1=NOC(c2ccc(N3CCOCC3)cc2)C1 (configuration not stated)	inactive	inactive	> 200 µg/mL	inactive
CCOC(=O)C1=NOC(c2ccc(N3CCN(CC4CC4)CC3)cc2)C1 (configuration not stated)	inactive	inactive	12.5 µg/mL (≈ 35 µM)	inactive
CCOC(=O)C1=NOC(c2ccc(N3CCN(C(=O)OC)CC3)cc2)C1 (configuration not stated)	inactive	inactive	1.56 µg/mL (≈ 4.32 µM)	inactive
CC(C)COC(=O)N1CCN(c2ccc(C3CC(C(=O)O)=NO3)cc2)CC1 (configuration not stated)	inactive	inactive	> 200 µg/mL	inactive
O=C(O)C1=NOC(c2ccc(N3CCN(C(=O)NCCc4ccccc4)CC3)cc2)C1 (configuration not stated)	inactive	inactive	> 200 µg/mL	inactive
CCOC(=O)C1=NOC(c2ccc(-c3noc(-c4ccccc4)n3)cc2)C1 (configuration not stated)	inactive	inactive	3.12 µg/mL (≈ 8.6 µM)	inactive
CCCNC(=O)N1CCN(c2ccc(C3CC(C(=O)OCC)=NO3)cc2)CC1 (configuration not stated)	inactive	inactive	25 µg/mL (≈ 64.4 µM)	inactive
CCCCCCNC(=O)N1CCN(c2ccc(C3CC(C(=O)O)=NO3)cc2)CC1 (configuration not stated)	inactive	inactive	> 200 µg/mL	inactive
NC(=O)C1=NOC(c2ccc(N3CCN(Cc4ccccc4)CC3)cc2)C1 (configuration not stated)	inactive	inactive	200 µg/mL (≈ 549 µM)	inactive
CCOC(=O)C1=NOC(c2ccc(N3CCN(Cc4ccccc4)CC3)cc2)C1 (configuration not stated)	inactive	inactive	1.56 µg/mL (≈ 3.96 µM)	inactive
C=CCOC(=O)N1CCN(c2ccc(C3CC(C(=O)OCC)=NO3)cc2)CC1 (configuration not stated)	inactive	inactive	0.8 µg/mL (≈ 2.06 µM)	inactive
CC(=O)NCC1=NOC(c2ccc(N3CCN(Cc4ccccc4)CC3)cc2)C1 (configuration not stated)	inactive	inactive	> 200 µg/mL	inactive
[N-]=[N+]=NCC1=NOC(c2ccc(N3CCN(Cc4ccccc4)CC3)cc2)C1 (configuration not stated)	inactive	inactive	50 µg/mL (≈ 133 µM)	inactive
CCOC(=O)C1=NOC(c2ccc(N3CCN(C(=O)NC(C)C)CC3)cc2)C1 (configuration not stated)	inactive	inactive	12.5 µg/mL (≈ 32.2 µM)	inactive
CCCCOC(=O)N1CCN(c2ccc(C3CC(C(=O)O)=NO3)cc2)CC1 (configuration not stated)	inactive	inactive	> 200 µg/mL	inactive
CCOC(=O)C1=NOC(c2ccc(-c3ccco3)cc2)C1 (configuration not stated)	inactive	inactive	3.25 µg/mL (≈ 11.4 µM)	inactive
OCC1=NOC(c2ccc(N3CCOCC3)cc2)C1 (configuration not stated)	inactive	inactive	> 200 µg/mL	inactive
CCOC(=O)C1=NOC(c2ccc(N3CCN(C(=O)OCC(C)C)CC3)cc2)C1 (configuration not stated)	inactive	inactive	0.8 µg/mL (≈ 1.98 µM)	inactive
CC(=O)NCC1=NOC(c2ccc(N3CCOCC3)cc2)C1 (configuration not stated)	inactive	inactive	> 200 µg/mL	inactive
CCOC(=O)C1=NOC(c2ccc(N3CCN(C(=O)NCCc4ccccc4)CC3)cc2)C1 (configuration not stated)	inactive	inactive	0.8 µg/mL (≈ 1.78 µM)	inactive
CCCNC(=O)C1=NOC(c2ccc(N3CCN(Cc4ccccc4)CC3)cc2)C1 (configuration not stated)	inactive	inactive	200 µg/mL (≈ 492 µM)	inactive
CCOC(=O)C1=NOC(c2ccc(N3CCC(Oc4ccc(OC(F)(F)F)cc4)CC3)cc2)C1 (configuration not stated)	inactive	inactive	25 µg/mL (≈ 52.3 µM)	inactive
CCOC(=O)C1=NOC(c2ccc(-c3ccccc3)cc2)C1 (configuration not stated)	inactive	inactive	100 µg/mL (≈ 339 µM)	inactive
